DENV2 CPE rescue = protects cells from dengue virus 2 cytopathic effect | 350,000 compounds, 1.7% hits | DENV2-infected cells, cytopathic effect rescue, plate reader | CPE inhibition, % at 9.99 µM; in the data active means CPE inhibition above about 20%, passing the limit was not always enough; inconclusive means no clear call, values can overlap the other calls; tested in BHK-21 cells;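 further: 0% = median of neutral control wells and 100% = median of positive control wells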
S100A4 MyoIIA = inhibitors of human S100A4 binding to myosin IIA peptide; P26447; S100A4/TAMRA-MyoIIA peptide fluorescence polarization; inhibition, % at 10.7 µM; 360,000 compounds, 0.14% hits;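 active means mean inhibition of at least 70% across replicates, with every replicate also reaching that level; inconclusive means mean inhibition reaches 70% but some replicates fall short; inactive means mean inhibition below 70%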
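Material: S100A4 monomer (human). Medium: Calcium-containing HEPES buffer, pH 7.2. Probe or stimulus: labelled myosin peptide probe, 5 nM. Compound dosing: one concentration per compound. Timing: polarization read 5 min after assay mix addition, stable 5–60 min. Benchmarks: DMSO as neutral control, TFP as positive control.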
E-sel inducer = induces E-selectin expression in human endothelial cells; P16581; HUVEC E-selectin immunofluorescence imaging; normalized: neutral wells 0, TNF-alpha wells 100; activation, % at 7.58 µM; 260,000 compounds, 0.37% hits; AID 686992;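 active means mean E-selectin-positive cell signal at least 10% of the positive control, reached in at least 60% of replicates, without over 20% cell loss; inconclusive means no rule given, readout overlaps actives, possibly toxicity-flagged; inactive means the rest, including those meeting only one limit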
Target sequence (P16581 whole entry, looked up): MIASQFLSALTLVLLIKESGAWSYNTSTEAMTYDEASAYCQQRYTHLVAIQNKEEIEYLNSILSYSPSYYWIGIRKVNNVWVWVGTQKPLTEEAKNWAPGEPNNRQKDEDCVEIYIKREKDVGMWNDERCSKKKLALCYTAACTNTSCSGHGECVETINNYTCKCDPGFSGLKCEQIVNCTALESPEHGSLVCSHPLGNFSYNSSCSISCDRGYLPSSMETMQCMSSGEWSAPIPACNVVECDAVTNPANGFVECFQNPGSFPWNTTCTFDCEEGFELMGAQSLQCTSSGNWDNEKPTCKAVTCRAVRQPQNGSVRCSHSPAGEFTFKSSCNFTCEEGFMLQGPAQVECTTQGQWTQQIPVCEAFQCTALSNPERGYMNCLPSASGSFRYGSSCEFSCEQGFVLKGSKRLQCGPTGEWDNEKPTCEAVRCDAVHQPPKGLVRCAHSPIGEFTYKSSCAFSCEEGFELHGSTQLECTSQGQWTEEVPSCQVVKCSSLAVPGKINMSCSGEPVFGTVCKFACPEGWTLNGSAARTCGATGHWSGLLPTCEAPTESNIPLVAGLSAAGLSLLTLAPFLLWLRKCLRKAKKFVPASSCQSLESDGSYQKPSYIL
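Test system: HUVEC | Signal: Immunofluorescence imaging | Read-out: Percent E-selectin-positive cells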
Xi reactivation = activators of X-chromosome reactivation in mouse fibroblasts; XiGFP mouse fibroblasts, % GFP-positive cells imaging, 3 d; cells co-treated with 5-aza-dC sensitizer; scaled so ellipticine positive control = 100%; 360,000 compounds, 0.055% hits; activation, % at 7.58 µM;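 active means mean normalized replicate activation at least 10% and every replicate at or above 10%; inconclusive means only one of the two criteria met; inactive means mean below 10% and not all replicates reach 10%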;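 further: 0% = median of on-plate neutral control wells and 100% = ellipticine 6 µM median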
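System: 68-5-11 XiGFP fibroblast line | Buffer or medium: DMEM containing 5-aza-dC | Compound: Single point | Times: Compounds 3 days, fix/stain 15 min at room temperature | Benchmarks: Positive control ellipticine, 6 µM final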
* = called active by the depositor; u = inconclusive; x = not tested or not shown; ! = not active in a repeat. Most compounds without a hit are left out; they make up all but 2% or so of the library.

SMILES	DENV2 CPE rescue	S100A4 MyoIIA	E-sel inducer	Xi reactivation
C[C@H](CO)N1C[C@H](C)[C@H](CN(C)C)Oc2c(NC(=O)Nc3cccc4ccccc34)cccc2C1=O	33.6*	u	x	-0.7
COC(=O)[C@]1(Cc2ccccc2)N[C@H](CN(C)C(=O)Nc2ccc(Cl)cc2)[C@@H]2C(=O)N(Cc3ccccc3)C(=O)[C@@H]21	21.7*	-2.6	x	0.4
O=C(CSc1ccc(-c2ccccn2)nn1)c1ccc(F)cc1	0.9	-12.8	8.8	x
C[C@@H]1CCCCO[C@H](CN(C)S(=O)(=O)c2ccc(Cl)cc2)[C@@H](C)CN([C@H](C)CO)C(=O)c2cc(NC(=O)c3ccccc3)ccc2O1	-8.9	-0.2	0.6	0.1
Cc1cn([C@H]2C[C@H](O)[C@@H](CNCc3ccc4ncccc4c3)O2)c(=O)[nH]c1=O	94.1*	-3.8	0.8	0.1
CCOc1ccc(NC(=O)CNC(=O)c2ccc(OC)cc2)cc1	-6.6	0.7	73.1*	0.0
Cc1noc(C)c1S(=O)(=O)N(C)C[C@@H]1OCCCC[C@@H](C)Oc2ccc(NC(=O)Cc3ccccc3)cc2C(=O)N([C@@H](C)CO)C[C@@H]1C	52.3*	4.2	-0.2	0.0
Cc1ccc(F)cc1S(=O)(=O)N[C@@H]1CCN(Cc2ccc(OC(C)C)cc2)C1	u	-4.9	x	x
CCN(CC(=O)NCc1ccc(Cl)cc1)C(=O)c1cc(S(=O)(=O)NCc2ccccc2)ccc1C	6.8	-1.3	-0.2	0.0
O=C(C1=C[C@H](c2ccc(C(F)(F)F)cc2)C[C@H](OCc2ccc(CO)cc2)O1)N1CCCC1	-0.3	0.1	x	x
CCCCNC(=O)N1c2ccccc2CC1C (stereo not drawn)	-10.7	0.5	154.8*	0.0
CC(C)(C)S(=O)N1Cc2cc(C(=O)NCc3ccc4c(c3)OCO4)nc(-c3cccc(-c4cccc(F)c4)c3)c2[C@@H]1CCO (stereo partly drawn)	23.9*	-21.9	0.0	0.0
CCc1cnc(N2[C@@H](C#N)[C@@H](c3ccccc3C3=CCCC3)[C@@H]2CO)s1	20.4*	42.5	0.0	0.0
COc1ccc(C(=O)CNc2ccccc2CO)cc1	-1.7	0.7	x	-0.1
COc1ccc(NC(=O)Nc2ccc3c(c2)C(=O)N([C@@H](C)CO)C[C@H](C)[C@@H](CN(C)C(=O)C2CCCCC2)OCCCC[C@H](C)O3)cc1	39.4*	-3.6	0.1	0.0
CCCN(CC(=O)Nc1cc(Cl)ccc1Cl)C(=O)c1ccc(N2CCCC2=O)cc1	-1.3	-1.5	-1.5	-0.1
C[C@@H]1CCCCO[C@H](CN(C)CC2CC2)[C@H](C)CN([C@@H](C)CO)C(=O)c2cc(NS(=O)(=O)c3cccs3)ccc2O1	41.6*	-62.0	0.1	0.3
C[C@@H]1CN([C@@H](C)CO)C(=O)c2cccc(NC(=O)Nc3ccc(C(F)(F)F)cc3)c2O[C@H]1CN(C)C(=O)NC1CCCCC1	0.9	3.8	1.6	0.2
C[C@@H]1CCCCO[C@@H](CN(C)S(=O)(=O)c2ccccc2)[C@@H](C)CN([C@H](C)CO)C(=O)c2cc(NC(=O)Nc3ccccc3)ccc2O1	65.5*	7.1	x	-0.1
C[C@@H]1CN([C@@H](C)CO)C(=O)CCCn2cc(nn2)CO[C@H]1CN(C)C(=O)Nc1cccc2ccccc12	90.9*!	-5.4	0.0	0.0
CCc1nc(Cl)c(C#N)c2c1CCCC2	2.1	-2.3	0.1	0.1
COc1ccc(S(=O)(=O)N(C)C[C@@H]2OCCCC[C@H](C)Oc3ccc(NS(=O)(=O)c4c(C)noc4C)cc3C(=O)N([C@H](C)CO)C[C@H]2C)cc1	96.5*	-19.2	0.0	-0.1
COc1cccc(-c2ccc3c(c2)[C@@H]2[C@@H](CCN2S(=O)(=O)c2cn(C)cn2)[C@@H](CO)N3)c1	35.1*	3.8	0.4	0.2
CN(C(=O)CSCC(=O)Nc1ccc(Cl)cc1)C1CCCCC1	62.2*	-1.2	-0.1	-0.1
CC(C)C[C@@H](CO)NS(=O)(=O)c1c(F)cccc1F	49.3*	-1.7	0.0	-0.2
SMILES	DENV2 CPE rescue	S100A4 MyoIIA	E-sel inducer	Xi reactivation
O=C(CN1CCN(c2cccc(C(F)(F)F)c2)CC1)N(C1CCCC1)C1CCS(=O)(=O)C1 (stereo not drawn)	50.8*	1.1	x	-0.1
COc1ccc(N2C3=C(C(=O)CC(C)(C)C3)C(c3ccccc3OC)C3=C2CC(C)(C)CC3=O)cc1	1.8	-17.9	0.1	0.3
COCCCNC(=S)NC1CC2CCC(C1)N2Cc1ccccc1 (stereo not drawn)	x	0.4	1.1	0.0
COc1ccc(NC(=O)Nc2ccc3c(c2)C(=O)N([C@H](C)CO)C[C@H](C)[C@H](CN(C)Cc2ccccc2)OCCCC[C@@H](C)O3)cc1	26.3*	26.0	0.0	0.1
CN(C)c1ccc(C=c2c3ccccc3n3c2c2ccccc2[n+]3C)cc1	-5.4	-5.2	x	-0.2
COc1ccc(S(=O)(=O)N2CCC(C(=O)NCCC(=O)NCc3cccnc3)CC2)cc1	75.2*	-2.5	0.0	0.0
COc1cccc(CN2CCNC(=O)C2CC(=O)NCCOc2cccnc2)c1 (stereo not drawn)	-1.5	-4.8	x	0.2
CCC(=O)Nc1ccc2c(c1)OC[C@@H](C)N(CC1CC1)C[C@H](C)[C@@H](OC)CN(C)C2=O	7.4	-1.9	-0.4	-0.4
C[C@H](CO)N1C[C@H](C)[C@@H](CN(C)Cc2ccncc2)OCCCC[C@H](C)Oc2ccc(N(C)C)cc2C1=O	30.9*	1.3	-0.1	0.5
CO[C@@H]1CN(C)C(=O)c2cc(NS(=O)(=O)c3ccc(C)cc3)ccc2OC[C@@H](C)N(C(=O)NC(C)C)C[C@H]1C	-0.3	-5.1	-0.1	0.0
C[C@@H]1CN([C@H](C)CO)C(=O)c2cc(NC(=O)Cn3cnnn3)ccc2O[C@H]1CN(C)Cc1ccc2c(c1)OCO2	21.1*	-0.5	5.4	0.0
Nc1ccn(CC(=O)NCc2ccc3c(c2)OCO3)c(=O)n1	-2.3	-0.8	-0.2	0.0
COc1cccc(C(=O)Nc2cccc(C(=O)N3CCOCC3)c2)c1	x	x	0.3	x
OCC[C@@H]1C[C@H](O)[C@@H](O)[C@@]2(Cc3ccccc3CCO2)O1	u	26.7	-0.3	0.0
CN(C)c1ccc(C=c2c3cc(O)ccc3n3c2cc(-c2ccccc2)[n+]3C)cc1	-3.8	78.9*	139.0*	0.0
CC(=O)N1[C@H](CO)[C@H](c2ccccc2)C12CN(Cc1nccs1)C2	10.0	6.6	-0.3	0.1
C[C@@H]1CN([C@@H](C)CO)C(=O)c2cc(NS(=O)(=O)c3cccs3)ccc2O[C@@H](C)CCCCO[C@@H]1CN(C)C	20.4*	0.3	-0.1	0.4
Cc1noc(C)c1NC(=O)N(C)C[C@@H]1Oc2c(NS(=O)(=O)c3ccccc3)cccc2C(=O)N([C@@H](C)CO)C[C@@H]1C	124.6*	1.7	0.0	-1.0

High-throughput results deposited in PubChem by Broad Institute.
